According to ChEMBL document CHEMBL1795297, “Design, synthesis and molecular docking studies of novel triazole as antifungal agent” (2011):
Converted amounts (≈) assume the structure as drawn.

Columns and labels:
Type in all cases: functional
[1] = system: Candida albicans; assay: Antifungal activity against Candida albicans ATCC Y0109 after 24 hrs by micro-broth dilution method; details: ATCC Y0109, 24 h
How it was run: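 ATCC quality-control strain, tested in every assay. NCCLS M27-A2 broth microdilution. Compounds were dissolved in DMSO, serially diluted in growth medium, inoculated and incubated at 35 °C, with growth read at 24 h. MIC80 is the first well with about 80% growth reduction relative to the drug-free control. Each test was run three times and the mean of replicates taken.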

[2] = system: Aspergillus fumigatus; assay: Antifungal activity against Aspergillus fumigatus clinical isolate by micro-broth dilution method
How it was run: (§1)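 Clinical isolate. MIC by broth microdilution following the NCCLS M27-A2 reference method for yeasts. Compounds were dissolved in DMSO, serially diluted in growth medium, inoculated and incubated at 35 °C. MIC80 is the first well with about 80% less growth than the drug-free well. Each test was run three times and the mean of replicates reported.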

[3] = system: Cryptococcus neoformans; assay: Antifungal activity against Cryptococcus neoformans ATCC BLS108 after 72 hrs by micro-broth dilution method; details: ATCC BLS108, 72 h
How it was run: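 Quality-control ATCC strain included in each assay. Microbroth dilution per NCCLS M27-A2. DMSO-dissolved compounds were serially diluted in growth medium, inoculated and held at 35 °C, with MIC read at 72 h. MIC80 is the first well showing about 80% growth reduction versus the drug-free well. Tests were done in triplicate and the mean reported.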

[4] = Antifungal activity against Fonsecaea compacta clinical isolate by micro-broth dilution method; how it was run: as §1
[5] = system: Nannizzia gypsea; assay: Antifungal activity against Microsporum gypseum clinical isolate by micro-broth dilution method; how it was run: as §1
[6] = system: Trichophyton rubrum; assay: Antifungal activity against Trichophyton rubrum clinical isolate by micro-broth dilution method; how it was run: as §1
[7] = system: Candida parapsilosis; assay: Antifungal activity against Candida parapsilosis clinical isolate by micro-broth dilution method; details: Lodderomyces parapsilosis; how it was run: as §1
[8] = system: Candida tropicalis; assay: Antifungal activity against Candida tropicalis clinical isolate by micro-broth dilution method; how it was run: as §1

Compound	MIC80 [1]	MIC80 [2]	MIC80 [3]	MIC80 [4]	MIC80 [5]	MIC80 [6]	MIC80 [7]	MIC80 [8]
O=C(/C=C/c1ccc(F)cc1)Nc1ccc(N2CCN(CC(O)(Cn3cncn3)c3ccc(F)cc3F)CC2)c(C(F)(F)F)c1 (configuration not stated)	0.0156 µg/mL (≈ 0.0247 µM)	4 µg/mL (≈ 6.34 µM)	0.25 µg/mL (≈ 0.396 µM)					
CCCCCCC(=O)Nc1ccc(N2CCN(CC(O)(Cn3cncn3)c3ccc(F)cc3F)CC2)c(C(F)(F)F)c1 (configuration not stated)	1 µg/mL (≈ 1.68 µM)	> 64 µg/mL	1 µg/mL (≈ 1.68 µM)	16 µg/mL (≈ 26.9 µM)	4 µg/mL (≈ 6.73 µM)	4 µg/mL (≈ 6.73 µM)	4 µg/mL (≈ 6.73 µM)	4 µg/mL (≈ 6.73 µM)
COc1cccc(OC)c1/C=C/C(=O)Nc1ccc(N2CCN(CC(O)(Cn3cncn3)c3ccc(F)cc3F)CC2)c(C(F)(F)F)c1 (configuration not stated)	0.25 µg/mL (≈ 0.372 µM)	> 64 µg/mL	1 µg/mL (≈ 1.49 µM)					
O=C(Nc1ccc(N2CCN(CC(O)(Cn3cncn3)c3ccc(F)cc3F)CC2)c(C(F)(F)F)c1)c1cccnc1 (configuration not stated)	0.0625 µg/mL (≈ 0.106 µM)	4 µg/mL (≈ 6.81 µM)	0.25 µg/mL (≈ 0.425 µM)					
O=C(Nc1ccc(N2CCN(CC(O)(Cn3cncn3)c3ccc(F)cc3F)CC2)c(C(F)(F)F)c1)c1ccco1 (configuration not stated)	0.0625 µg/mL (≈ 0.108 µM)	1 µg/mL (≈ 1.73 µM)	0.25 µg/mL (≈ 0.434 µM)					
N#Cc1cccc(/C=C/C(=O)Nc2ccc(N3CCN(CC(O)(Cn4cncn4)c4ccc(F)cc4F)CC3)c(C(F)(F)F)c2)c1 (configuration not stated)	0.25 µg/mL (≈ 0.392 µM)	4 µg/mL (≈ 6.27 µM)	0.25 µg/mL (≈ 0.392 µM)					
O=C(/C=C/c1cccc(Cl)c1)Nc1ccc(N2CCN(CC(O)(Cn3cncn3)c3ccc(F)cc3F)CC2)c(C(F)(F)F)c1 (configuration not stated)	0.25 µg/mL (≈ 0.386 µM)	4 µg/mL (≈ 6.18 µM)	0.25 µg/mL (≈ 0.386 µM)					
C[C@@H](c1ncncc1F)[C@](O)(Cn1cncn1)c1ccc(F)cc1F [VORICONAZOLE]	0.0156 µg/mL (≈ 0.0447 µM)	1 µg/mL (≈ 2.86 µM)	0.0156 µg/mL (≈ 0.0447 µM)	0.0156 µg/mL (≈ 0.0447 µM)	0.0039 µg/mL (≈ 0.0112 µM)	0.0039 µg/mL (≈ 0.0112 µM)	1 µg/mL (≈ 2.86 µM)	0.25 µg/mL (≈ 0.716 µM)
CCC(C)n1ncn(-c2ccc(N3CCN(c4ccc(OCC5COC(Cn6cncn6)(c6ccc(Cl)cc6Cl)O5)cc4)CC3)cc2)c1=O (configuration not stated) [ITRACONAZOLE]	1 µg/mL (≈ 1.42 µM)	1 µg/mL (≈ 1.42 µM)	1 µg/mL (≈ 1.42 µM)	0.25 µg/mL (≈ 0.354 µM)	0.0156 µg/mL (≈ 0.0221 µM)	0.0156 µg/mL (≈ 0.0221 µM)	0.25 µg/mL (≈ 0.354 µM)	0.25 µg/mL (≈ 0.354 µM)
O=C(/C=C/c1ccco1)Nc1ccc(N2CCN(CC(O)(Cn3cncn3)c3ccc(F)cc3F)CC2)c(C(F)(F)F)c1 (configuration not stated)	0.25 µg/mL (≈ 0.415 µM)	4 µg/mL (≈ 6.64 µM)	0.25 µg/mL (≈ 0.415 µM)					
COc1ccc(C(=O)Nc2ccc(N3CCN(CC(O)(Cn4cncn4)c4ccc(F)cc4F)CC3)c(C(F)(F)F)c2)cc1 (configuration not stated)	1 µg/mL (≈ 1.62 µM)	4 µg/mL (≈ 6.49 µM)	1 µg/mL (≈ 1.62 µM)	16 µg/mL (≈ 25.9 µM)	1 µg/mL (≈ 1.62 µM)	1 µg/mL (≈ 1.62 µM)	1 µg/mL (≈ 1.62 µM)	1 µg/mL (≈ 1.62 µM)
O=C(Nc1ccc(N2CCN(CC(O)(Cn3cncn3)c3ccc(F)cc3F)CC2)c(C(F)(F)F)c1)c1ccccc1 (configuration not stated)	1 µg/mL (≈ 1.7 µM)	4 µg/mL (≈ 6.82 µM)	0.25 µg/mL (≈ 0.426 µM)	4 µg/mL (≈ 6.82 µM)	1 µg/mL (≈ 1.7 µM)	1 µg/mL (≈ 1.7 µM)	0.25 µg/mL (≈ 0.426 µM)	1 µg/mL (≈ 1.7 µM)
CC(C)(C)c1ccc(C(=O)Nc2ccc(N3CCN(CC(O)(Cn4cncn4)c4ccc(F)cc4F)CC3)c(C(F)(F)F)c2)cc1 (configuration not stated)	4 µg/mL (≈ 6.22 µM)	> 64 µg/mL	0.25 µg/mL (≈ 0.389 µM)	4 µg/mL (≈ 6.22 µM)	4 µg/mL (≈ 6.22 µM)	4 µg/mL (≈ 6.22 µM)	0.25 µg/mL (≈ 0.389 µM)	1 µg/mL (≈ 1.56 µM)
O=C(Nc1ccc(N2CCN(CC(O)(Cn3cncn3)c3ccc(F)cc3F)CC2)c(C(F)(F)F)c1)c1ccncc1 (configuration not stated)	0.0625 µg/mL (≈ 0.106 µM)	1 µg/mL (≈ 1.7 µM)	0.25 µg/mL (≈ 0.425 µM)					
O=C(/C=C/c1ccccc1F)Nc1ccc(N2CCN(CC(O)(Cn3cncn3)c3ccc(F)cc3F)CC2)c(C(F)(F)F)c1 (configuration not stated)	0.0625 µg/mL (≈ 0.0991 µM)	4 µg/mL (≈ 6.34 µM)	0.25 µg/mL (≈ 0.396 µM)					
CC(C)(C)C(=O)Nc1ccc(N2CCN(CC(O)(Cn3cncn3)c3ccc(F)cc3F)CC2)c(C(F)(F)F)c1 (configuration not stated)	0.25 µg/mL (≈ 0.441 µM)	> 64 µg/mL	1 µg/mL (≈ 1.76 µM)	4 µg/mL (≈ 7.06 µM)	0.25 µg/mL (≈ 0.441 µM)	4 µg/mL (≈ 7.06 µM)	1 µg/mL (≈ 1.76 µM)	1 µg/mL (≈ 1.76 µM)
OC(Cn1cncn1)(Cn1cncn1)c1ccc(F)cc1F [FLUCONAZOLE]	4 µg/mL (≈ 13.1 µM)	64 µg/mL (≈ 209 µM)	1 µg/mL (≈ 3.27 µM)	16 µg/mL (≈ 52.2 µM)	0.25 µg/mL (≈ 0.816 µM)	0.25 µg/mL (≈ 0.816 µM)	1 µg/mL (≈ 3.27 µM)	1 µg/mL (≈ 3.27 µM)
O=C(/C=C/c1ccccc1Cl)Nc1ccc(N2CCN(CC(O)(Cn3cncn3)c3ccc(F)cc3F)CC2)c(C(F)(F)F)c1 (configuration not stated)	0.0625 µg/mL (≈ 0.0966 µM)	4 µg/mL (≈ 6.18 µM)	0.25 µg/mL (≈ 0.386 µM)					
COc1ccc(/C=C/C(=O)Nc2ccc(N3CCN(CC(O)(Cn4cncn4)c4ccc(F)cc4F)CC3)c(C(F)(F)F)c2)cc1OC (configuration not stated)	1 µg/mL (≈ 1.49 µM)	4 µg/mL (≈ 5.95 µM)	1 µg/mL (≈ 1.49 µM)					
